Screening data (PubChem BioAssay)
Rows were chosen to be rich in hits. Some 2.5% of all compounds tested hit in one or more screens of this group.
SENP1 inh: human SENP1 catalytic domain inhibitors, primary screen, biochemical, FRET, uHTS | Sentrin-specific protease 1 (Homo sapiens), Q9P0U3 | recombinant SENP1 catalytic domain, CyPet-SUMO1-YPet FRET cleavage | inhibition, % at 10 µM | 360,000 compounds, 0.21% hits | AID 624204, 2012;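 active = inhibition at least 30% at 10 µM, raw YFP signal under a set limit, fluorescence ratio 0.5 to 1.5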;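 also: 0% = enzyme with DMSO and 100% = no enzyme wells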
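Material: hSENP1 catalytic domain, recombinant; medium: Tris pH 8 with BME, BSA, NP40 and catalase; compound: single concentration of 10 µM compound, 0.5% DMSO final; technique: FRET read of cyan and yellow fluorescence; timing: 50 min enzyme reaction, room temperature, light-protected; reagent: SFCypet-SUMO1-SFYpet substrate at 25 nM; control set: no-enzyme low, enzyme-DMSO high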
SENP8 block-1: human SENP8 protease inhibitors, primary screen, biochemical, fluorescence, Nedd8 protein substrate, uHTS | Sentrin-specific protease 8 (Homo sapiens), Q96LD8 | recombinant SENP8 | inhibition, % at 20 µM | 360,000 compounds, 0.64% hits | AID 602440, 2012; in the data active = inhibition mostly above about 40%, no sharp cut-off; inactive = mostly below about 27%
SENP8 block-2: SENP8 protease inhibitors, primary screen, biochemical, luminescence | purified SENP8, Z-RLRGG-aminoluciferin cleavage | inhibition, % at 10 µM | 330,000 compounds, 1.2% hits; in the data active = inhibition above about 50%
SENP6 block: SENP6 protease inhibitors, primary screen, biochemical, luminescence, uHTS. Recombinant SENP6 catalytic domain, aminoluciferin luminescence. inhibition, % at 10 µM. 330,000 compounds, 1.8% hits. AID 2599, 2010;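 active = inhibition above about 50% at the single tested dose, limit read from the data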;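 also: plate controls were DMSO wells with enzyme for no effect and DMSO wells lacking enzyme for full effect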
Target sequence (Q9GZR1 628-1112 limits assumed): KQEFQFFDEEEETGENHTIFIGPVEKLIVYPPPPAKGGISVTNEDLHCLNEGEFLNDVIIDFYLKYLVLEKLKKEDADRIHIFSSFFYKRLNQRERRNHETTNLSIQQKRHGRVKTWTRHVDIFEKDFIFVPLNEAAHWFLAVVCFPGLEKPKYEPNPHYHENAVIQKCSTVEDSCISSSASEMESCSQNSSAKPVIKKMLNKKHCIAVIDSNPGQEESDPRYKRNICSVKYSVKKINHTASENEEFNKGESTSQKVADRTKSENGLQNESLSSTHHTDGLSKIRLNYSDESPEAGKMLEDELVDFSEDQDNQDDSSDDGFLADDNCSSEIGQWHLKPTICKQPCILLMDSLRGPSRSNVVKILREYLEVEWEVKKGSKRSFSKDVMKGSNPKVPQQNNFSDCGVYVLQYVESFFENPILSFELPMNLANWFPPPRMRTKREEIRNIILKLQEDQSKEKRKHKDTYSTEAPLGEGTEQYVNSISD
SENP7 block: SENP7 protease inhibitors, primary screen, biochemical, luminescence, uHTS; recombinant SENP7, Z-RLRGG-aminoluciferin luminescence, 40 min; inhibition, % at 5 µM; 330,000 compounds, 1.5% hits; AID 434973, 2010;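 active = inhibition above about 50% at the single test dose, limit read from the data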;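 also: plate controls were DMSO with enzyme for no effect and no enzyme buffer wells for full effect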
The depositor's hits bear a star; · = no result given.

SMILES | SENP1 inh | SENP8 block-1 | SENP8 block-2 | SENP6 block | SENP7 block
Cc1ccc(NC(=O)Nc2ccccc2C(N)=O)cc1 | -1 | -41 | 89* | 95* | 96*
CCCC[n+]1ccn(C2=C([O-])c3ccccc3C(=O)/C2=N\S(=O)(=O)c2ccc(Br)cc2)c1 | 2 | 74* | -1 | 49 | 22
CCc1ccc(Nc2nnc(SCC(=O)NCCN3C(=O)CSC3=O)s2)cc1 | 2 | 1 | 23 | 52* | 43
Cc1cc(-c2ccc(C(C)C)c(S(=O)(=O)Nc3ccccn3)c2)on1 | -5 | -333 | -20 | -13 | -10
O=C(O)c1ccc(CSC2CCCCC2)cc1 | 1 | 16 | 51* | 58* | 7
NS(=O)(=O)c1ccc(N/N=C/c2ccc(O)cc2O)c([N+](=O)[O-])c1 | 6 | 54* | 3 | 3 | 3
Cc1ccc(NC(=S)NNC(=O)Nc2ccccc2)cc1 | 0 | 13 | 29 | 52* | 47
Cc1nc(-c2ccccc2)sc1-c1ccn[nH]1 | -1 | -391 | 47 | 61* | 56*
O=C(CSc1nnc(NC(=O)c2ccccc2Cl)s1)Nc1ccc2c(c1)oc1ccccc12 | · | · | 32 | 37 | 82*
COc1cc2c(cc1OC)C(C)N(C(=O)CCc1c[nH]c3ccccc13)CC2 (centres undefined) | -1 | 4 | -4 | -12 | -2
COc1ccc(N=Nc2nc(-c3ccccc3)c(-c3ccccc3)[nH]2)cc1 | 37* | 25 | -3 | -3 | 2
O=C(Nc1nc2c(s1)CCCC2)c1cccs1 | 1 | -37 | 92* | 95* | 96*
COc1cc2ccnc(C=NO)c2cc1OC | 0 | -466 | · | · | ·
Nc1n[nH]c(N)c1N=Nc1ccc(F)cc1 | -1 | 41* | -5 | 15 | 6
CC12CCC(=O)N1C(C(=O)Nc1nc(-c3cc(F)ccc3F)cs1)CS2 (centres undefined) | -1 | 2 | 0 | -3 | 1
CC(=O)N1CCCc2cc(S(=O)(=O)NC(C(=O)NC3CCCCC3)C(C)C)ccc21 (centres undefined) | 2 | 11 | 2 | -18 | 4
Cc1ccc(CNc2ccc(O)cc2)cc1 | 2 | 72* | 44 | 48 | 5
Cc1ccc([N+](=O)[O-])cc1NC(=O)C[n+]1ccccc1 | 2 | 13 | -9 | -3 | 1
O=C(/C=C/c1c(Cl)cccc1Cl)Nc1ccncc1 | 0 | 8 | 43 | 60* | 53*
O=S(=O)(Nc1nc2ccccc2[nH]1)c1ccc(Cl)cc1 | 0 | 3 | 2 | 5 | 1
COCCN1C(=O)/C(=C/c2ccc(N3CCCC3)cc2)SC1=S | 16 | 44* | 5 | 0 | 9
O=C(Nc1ccc(N2CCCC2)cc1)c1cc(Cl)ccc1Cl | -1 | 0 | -19 | -14 | -4
O=C(Nc1ccc(Cl)c(Cl)c1)Nc1nccs1 | -5 | 29 | 36 | 65* | 26
CCCCCCOc1ccc(C(=O)O)cc1 | 1 | 15 | 0 | 6 | 5
C#Cc1ccc([C@@H]2C=C(C(=O)N3CCN(Cc4ccc5c(c4)OCO5)CC3)O[C@H](OCCCCO)C2)cc1 | -4 | -56 | -9 | -23 | -2
SMILES | SENP1 inh | SENP8 block-1 | SENP8 block-2 | SENP6 block | SENP7 block
COC(=O)/C(N=Nc1cccc(C(F)(F)F)c1)=C(\C)O | 0 | 49* | -3 | 0 | 3
CCOC(=O)c1csc(-c2ccc(OC)c(OC)c2)n1 | -1 | -6 | -7 | -6 | -4
COc1ccc(C(=O)O/N=C2\C(=O)N(C)c3ccccc32)cc1 | 5 | 18 | -17 | -18 | -5
CCC(=O)N(CC)Cc1cc(=O)[nH]c2ccccc12 | 3 | -4 | -3 | 4 | -7
O=C(/C(=N/N=C/c1ccc(O)c(O)c1O)c1ccccc1)c1ccccc1 | 2 | 30 | 3 | 8 | 0
CCCN1CCN(C(=O)c2oc3ccccc3c2NC(=O)COc2ccc(OC)cc2)CC1 | 4 | 6 | 1 | 4 | -4
O=C(CCN1C(=O)/C(=C/c2ccc(Cl)cc2)SC1=S)Nc1cccc(C(=O)O)c1 | 1 | 18 | 34 | 8 | 5
O=c1c2cc(O)c(O)cc2oc2cc(O)c(C3OC(CO)C(O)C(O)C3O)c(O)c12 (centres undefined) | 37* | 18 | 2 | -19 | 0
COc1ccc(Nc2c([N+](=O)[O-])ccc3c2=NC2(CCCCC2)N=3)cc1 | 3 | 19 | 1 | 12 | -1
